Test results reported in ChEMBL document CHEMBL1275277, “Synthesis of bioactive polyheterocyclic ring systems as 5α-reductase inhibitors” (Eur J Med Chem, 2010).

Columns and labels:
Rattus norvegicus [1] = assay: Acute toxicity in sc dosed albino rat; assay type: organism-based; conditions: in vivo
How it was run: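 Male albino rats were injected with increasing doses of each agent. LD50 and LD90, the doses killing 50% and 90% of the animals, were calculated by a published method.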

Rattus norvegicus [2] = assay: Inhibition of 5-alpha-reductase activity in sc dosed Sprague-Dawley rat assessed as effect on serum steroid level administered on postnatal third day measured after 7 weeks of age by radioimmunoassay; assay type: functional
How it was run: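 Male Sprague–Dawley rats, 12 per group, given compound sc in 5% Tween 80 in water from postnatal day 3 until 7 weeks of age. Vehicle-treated negative control; anastrozole as positive control. Serum testosterone and DHT measured by RIA after ether extraction, using specific antisera and tritiated tracer, 24 h at 4 °C. Levels read from a standard curve and compared with vehicle controls to give ED50.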

Rattus norvegicus [3] = assay: Inhibition of 5-alpha-reductase activity in sc dosed Sprague-Dawley rat assessed as effect on serum steroid level administered on postnatal third day measured after 7 weeks of age by radioimmunoassay relative to anastrozole; assay type: functional

Structure (SMILES) | LD50 (Rattus norvegicus [1]) [µg/kg] | LD90 (Rattus norvegicus [1]) [µg/kg] | ED50 (Rattus norvegicus [2]) [µg/kg] | fold change (FC) (Rattus norvegicus [3])
CCN1C/C(=C\c2ccc(C)cc2)c2nc3nc4n(c(=O)c3c(-c3ccc(C)cc3)c2C1)C(=O)CS4 | 516.56 | 1148.5 | 0.766 | 1.423
CC(C)(C#N)c1cc(Cn2cncn2)cc(C(C)(C)C#N)c1 [ANASTROZOLE] | 2.415 | 3.69 | 1.09 | 
CCOC(=O)C1=NN(c2ccc(Cl)cc2)C2=NC3=C(CN(CC)C/C3=C\c3ccc(C)cc3)C(c3ccc(C)cc3)N12 (configuration not stated) |  |  | 0.441 | 2.472
CCOC(=O)C1=NN(c2ccc(C)cc2)C2=NC3=C(CN(CC)C/C3=C\c3ccc(C)cc3)C(c3ccc(C)cc3)N12 (configuration not stated) | 224.33 | 514.33 | 1 | 1.09
CCN1C/C(=C\c2ccc(C)cc2)c2nc3[nH]c(=S)[nH]c(=O)c3c(-c3ccc(C)cc3)c2C1 | 447.88 | 937.34 | 0.795 | 1.371
CCN1CC2=C(N=C3N(c4ccccc4)N=C(C(=O)Nc4ccccc4)N3C2c2ccc(C)cc2)/C(=C/c2ccc(C)cc2)C1 (configuration not stated) | 6534.45 | 1950.12 | 0.432 | 2.523
CCN1CC2=C(N=C3N(c4ccc(Cl)cc4)N=C(C(C)=O)N3C2c2ccc(C)cc2)/C(=C/c2ccc(C)cc2)C1 (configuration not stated) | 312.34 | 735.34 | 0.856 | 1.273
CCN1CC2=C(N=C3N(c4ccccc4)N=C(C(C)=O)N3C2c2ccc(C)cc2)/C(=C/c2ccc(C)cc2)C1 (configuration not stated) | 257.23 | 419.23 | 0.911 | 1.196
CCN1CC2=C(NC(=S)NC2c2ccc(C)cc2)/C(=C/c2ccc(C)cc2)C1 (configuration not stated) | 222.23 | 434.76 | 1.88 | 0.5798
CCN1CC2=C(N=C3N(c4ccc(C)cc4)N=C(C(=O)Nc4ccccc4)N3C2c2ccc(C)cc2)/C(=C/c2ccc(C)cc2)C1 (configuration not stated) | 236.28 | 417.34 | 0.925 | 1.178
